The text below walks through data of ChEMBL document CHEMBL4680304, “Synthesis and evaluation of new phenyl acrylamide derivatives as potent non-nucleoside anti-HBV agents” (Bioorg Med Chem, 2021).

Series [1] relates to Hepatitis B virus. Description: Antiviral activity against lamivudine/entecavir-resistant HBV rtL180M/rtM204V/rtT184L mutant infected in human HepG2 2.2.15 cells assessed as inhibition of viral DNA replication at 10 uM measured after incubation of 72 hrs by RT-PCR analysis relative to control. In kind it is functional. In outline:
(§1)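 HepG2 cells (2 × 10^5/well) plated 24 h, then transiently transfected for 24 h with plasmid carrying full-genome HBV with rtL180M + rtM204V + rtT184L (wild-type genome in parallel). Washed with PBS, then given fresh medium with compound for 72 h. Intracellular HBV DNA replicative intermediates extracted and quantified by real-time PCR against the wild-type group.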

Series [2] relates to Hepatitis B virus. Briefly: Antiviral activity against wild type HBV infected in human […] cells assessed as inhibition of viral DNA replication at 10 uM measured after incubation of 72 hrs by RT-PCR analysis relative to control. In kind it is functional, HepG2 2.2.15. The essentials:
(§2)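 Parental HepG2 cells were plated at 2×10^5/well. After 24 h they were transiently transfected for 24 h with a full-length wild-type HBV genome plasmid, then washed with PBS. Cells were then treated for 72 h in fresh medium: entecavir 10 µM, lamivudine 100 µM. Intracellular HBV DNA replicative intermediates were quantified by real-time PCR.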

Series [3] deals with Hepatitis B virus. Briefly: Antiviral activity against lamivudine/entecavir-resistant HBV rtL180M/rtM204V/rtT184L mutant infected in human HepG2 2.2.15 cells assessed as inhibition of viral DNA replication at 100 uM measured after incubation of 72 hrs by RT-PCR analysis relative to control. In kind it is functional. In outline:
as §1

The subject of series [4] is Hepatitis B virus. Description: Antiviral activity against lamivudine/entecavir-resistant HBV rtL180M/rtM204V/rtT184L mutant infected in human HepG2 2.2.15 cells assessed as inhibition of viral DNA replication measured after incubation of 72 hrs by RT-PCR analysis. Particulars: HepG2 2.2.15, 72 h. In kind it is functional, organism-based. The essentials: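 HepG2 cells transiently transfected for 24 h with full-genome HBV plasmid carrying rtL180M + rtM204V + rtT184L, washed, then treated over a dose range for 72 h. HBV DNA replicative intermediates quantified by real-time PCR. IC50 is the concentration giving 50% inhibition of HBV DNA replication, as mean ± SD of triplicate experiments.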

Series [5] deals with Hepatitis B virus. Description: Antiviral activity against HBV infected in human HepG2 2.2.15 cells assessed as decrease in extracellular viral DNA level at 0.8 uM measured after incubation of 6 days by RT-PCR analysis. It is filed as functional. The settings on record: HepG2 2.2.15, 144 h, time 6 day. The essentials: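 HepG2 2.2.15 cells, which stably carry the HBV genome, were grown in DMEM with 10% FBS, penicillin/streptomycin and 0.38 mg/mL G418. They were seeded at 2×10^5/well and allowed to recover for 24 h. Cells were then exposed to 0.8 µM compound for 6 days, with medium changed every 2 days. HBV DNA was quantified by real-time PCR and expressed as % inhibition versus control.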

Series [6] in a line: Selectivity index, ratio of CC50 for human HepG2 2.2.15 to IC50 of antiviral activity against HBV infected in human HepG2 2.2.15 cells assessed as decrease in extracellular viral DNA level measured after incubation of 6 days by RT-PCR analysis. Particulars: time 6 day, read-out: Selectivity Index. In kind it is toxicity, cell-based. The essentials: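 SI was calculated as the CC50 in HepG2 2.2.15 cells (72 h MTT) divided by the IC50 for HBV DNA inhibition. That IC50 came from HepG2 2.2.15 cells treated for 6 days with medium changed every 2 days, with HBV DNA quantified by real-time PCR.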

A short description of series [7]: Cytotoxicity against human HepG2 2.2.15 cell line assessed as cell viability measured after 72 hrs by MTT assay. It is filed as cell-based. Particulars: HepG2 2.2.15 cells. In outline:
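HepG2 2.2.15 cells were precultured for 24 h, then incubated with compound for 72 h. Viability was read as MTT absorbance at 490 nm relative to untreated cells on the same plate. CC50 is the concentration causing 50% cell death.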
(Formazan colour is commonly taken as a measure of viable cells.)

The subject of series [8] is Hepatitis B virus. Briefly: Antiviral activity against wild type HBV infected in human […] cells assessed as inhibition of viral DNA replication at 100 uM measured after incubation of 72 hrs by RT-PCR analysis relative to control. It is filed as functional, HepG2 2.2.15. In outline:
as §2

The subject of series [9] is Hepatitis B virus. Briefly: Antiviral activity against HBV infected in human HepG2 2.2.15 cells assessed as inhibition of pregenomic RNA expression at 1 uM measured after incubation of 6 by RT-PCR analysis relative to control. In kind it is functional. The settings on record: HepG2 2.2.15, 144 h, read-out: INH, time 6 day. The essentials: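 HepG2 2.2.15 cells were seeded at 6×10^5/well in 6-well plates. They were incubated with 1 µM compound for 6 days. Total cellular RNA was then extracted and pgRNA copies/mL were measured by real-time PCR, giving % inhibition relative to untreated control.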

Series [10] deals with Hepatitis B virus. Description: Antiviral activity against HBV infected in human HepG2 2.2.15 cells assessed as decrease in extracellular viral DNA level measured after incubation of 6 days by RT-PCR analysis. It is filed as functional, organism-based. The settings on record: HepG2 2.2.15, 144 h. The essentials: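 Cells were HepG2 2.2.15 (stable HBV genome), seeded at 2×10^5/well and recovered for 24 h. Dose-dependent exposure to compound lasted 6 days, with medium replaced every 2 days. HBV DNA was measured by real-time PCR. IC50 is the concentration giving 50% inhibition of HBV DNA replication, reported as mean ± SD of triplicate experiments.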

The structures appear in SMILES notation.

In the case of `C=C1[C@H](CO)[C@@H](O)C[C@@H]1n1cnc2c(=O)[nH]c(N)nc21` [ENTECAVIR], the values for the inhibition at 10 µM in the series on Hepatitis B virus [1] and with Hepatitis B virus [2] were 20.7% and 96.8%, respectively.

As usually defined, the IC50 is the concentration at which inhibition is half-maximal. By CC50 is commonly meant the concentration that lowers cell viability or growth by half. On to `Nc1ccn([C@@H]2CS[C@H](CO)O2)c(=O)n1` [LAMIVUDINE], for which the inhibition at 100 µM stood at 18.6% with Hepatitis B virus [3] and 90% in the series on Hepatitis B virus [8]. Also, the half-inhibitory concentration (IC50) in the series with Hepatitis B virus [4] is above 100 µM; in the series on Hepatitis B virus [10], 0.031 µM. Also, the inhibition at 0.8 µM in the series with Hepatitis B virus [5] turned out to be 86.2%. For the same compound, the selectivity ratio at 144 h in [6] was above 1000. The half-maximal cytotoxic concentration (CC50) at 72 h in [7] was above 100 µM. The inhibition at 1 µM in the series on Hepatitis B virus [9] worked out at 0.26%.
